Measured values taken from PMC6133083 (European Journal of Drug Metabolism and Pharmacokinetics, 2018).

Assays:
[1] = test system: P-gp/BCRP; settings: humans, oral dosing; cited from earlier work
[2] = test system: P-gp/BCRP at the non-human primate BBB; settings: intravenous administration; cited from earlier work
[3] = FVB mice, microemulsion dosing; cited from earlier work
[4] = test system: human P-gp; settings: cited from earlier work
[5] = assay type: in vivo, Sprague–Dawley rats
How it was run: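 Male Sprague–Dawley rats (10–12 weeks, 0.31–0.48 kg), n = 5/group, given 15 mg/kg once as solution or microemulsion by gavage or i.p. injection. The solution only was also given as an i.v. tail-vein bolus under isoflurane. Sublingual blood was drawn at 0.5, 1, 2, 4, 8 and 24 h. Plasma was methanol-precipitated and assayed by LC–MS/MS (calibration 0.005–10 µg/mL). Cmax, Tmax and trapezoidal AUC0–24 came from non-fitted data, expressed relative to i.v.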

[6] = test system: P-gp at the BBB; settings: humans, cited from earlier work
[7] = humans, after intravenous administration; cited from earlier work
[8] = rats and monkeys, after intravenous [14C]tariquidar; cited from earlier work
[9] = test system: P-gp at the human BBB; settings: humans, P-gp inhibition at the BBB, plasma concentration; cited from earlier work
[10] = test system: human BCRP; settings: cited from earlier work
[11] = test system: P-gp at the BBB; settings: rats, plasma concentration; cited from earlier work
[12] = Tolerability of tariquidar administration in rats; assay type: in vivo, Sprague–Dawley rats; settings: 15 mg/kg single dose, intravenous, oral or intraperitoneal
[13] = Sprague-Dawley, rat, plasma, iv, 15 mg/kg
[14] = intraperitoneal dosing, both formulations pooled, rats
[15] = oral dosing irrespective of formulation, rats

COc1cc2c(cc1OC)CN(CCc1ccc(NC(=O)c3cccc4c(=O)c5cccc(OC)c5[nH]c34)cc1)CC2 [elacridar]
effect on brain uptake of [11C]erlotinib [1]: failed to increase brain uptake
increase in brain distribution of [11C]erlotinib [2]: 3.5 fold
oral bioavailability [3]: 47%

COc1cc2c(cc1OC)CN(CCc1ccc(NC(=O)c3cc(OC)c(OC)cc3NC(=O)c3cnc4ccccc4c3)cc1)CC2 [tariquidar]
in vitro EC50 for inhibition of its own transport [4]: 0.011 µg/mL
AUC(0-t) [5, 13]: 25200 ng·h/mL
Cmax [5, 13]: 1900 ng/mL
Tmax [5, 13]: 30 min
concentration at 30 min [5, 13]: 1910 ± 290 ng/mL
mean AUC0–24 as % of value after intravenous dosing [5, 14]: ~97%
mean Cmax as % of value after intravenous dosing [5, 14]: approximately 80%
mean AUC0–24 as % of value after intravenous exposure [5, 15]: ~79%
mean Cmax as % of value after intravenous exposure [5, 15]: approximately 65%
increase in brain distribution of (R)-[11C]verapamil and [11C]N-desmethyl-loperamide ([6]; PET, continuous intravenous infusion): up to fivefold increases
effect on brain distribution of [11C]N-desmethyl-loperamide ([6]; orally administered tariquidar): failed to reveal an effect
tariquidar metabolites in plasma [7]: no tariquidar metabolites were found in plasma
tariquidar-related material in plasma existing as unchanged parent compound [8]: > 95%
in vivo EC50 [9]: 1.454 µg/mL
in vitro EC50 for inhibition of its own transport ([10]; human BCRP): 0.201 µg/mL
ratio of EC50 for human BCRP to EC50 for human P-gp ([10]; inhibition of its own transport, in vitro): approximately 20 fold
in vivo half-maximum effect concentration (EC50) to increase brain uptake of (R)-[11C]verapamil [11]: 0.545 ± 0.03 µg/mL
tolerability [12]: well tolerated by all animals
